The values that follow come from ChEMBL document CHEMBL4049410, “Novel benzimidazolyl tetrahydroprotoberberines: Design, synthesis, antimicrobial evaluation and multi-targeting exploration” (2017).

Values after ≈ are worked out from the molar mass of the structure shown.

A word on the MIC: it is the lowest concentration that inhibits growth of the organism.

Assay [1] has as its system Staphylococcus aureus. Briefly: Antibacterial activity against methicillin-resistant Staphylococcus aureus N315 after 24 hrs by two-fold serial dilution assay. The assay is classed as functional. To be noted: Staphylococcus aureus, N315, 24 h; read-out: MIC.
A further assay concerns Bacillus subtilis. Briefly: Antibacterial activity against Bacillus subtilis after 24 hrs by two-fold serial dilution assay. The assay is classed as functional. The procedure, abridged:
(§1)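 Twofold serial broth dilution following NCCLS guidance, with Chloromycin, Norfloxacin and Fluconazole as positive controls. MIC in μM is the lowest concentration giving complete inhibition of visible bacterial or fungal growth.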

The subject of the next assay is Micrococcus luteus. As to the kind of experiment: Antibacterial activity against Micrococcus luteus ATCC 4698 after 24 hrs by two-fold serial dilution assay. The assay is classed as functional, NCTC 2665. The method, boiled down:
as §1

For assay [2], the system named is Staphylococcus aureus. Briefly: Antibacterial activity against Staphylococcus aureus ATCC 25923 after 24 hrs by two-fold serial dilution assay. The assay is classed as functional. The method, boiled down: as §1
Assay [3] has as its system Escherichia coli. As to the kind of experiment: Antibacterial activity against Escherichia coli JM109 after 24 hrs by two-fold serial dilution assay. The assay is classed as functional. The procedure, abridged: as §1
Assay [4] has as its system Escherichia coli. As to the kind of experiment: Antibacterial activity against Escherichia coli DH52 after 24 hrs by two-fold serial dilution assay. The assay is classed as functional. The procedure, abridged:
as §1

The test system of a further assay is Shigella dysenteriae. Briefly: Antibacterial activity against Shigella dysenteriae after 24 hrs by two-fold serial dilution assay. The assay is classed as functional.
The subject of the next assay is Pseudomonas aeruginosa. Briefly: Antibacterial activity against Pseudomonas aeruginosa after 24 hrs by two-fold serial dilution assay. The assay is classed as functional. The method, boiled down: as §1
In a further assay the test system is Salmonella typhi. Briefly: Antibacterial activity against Bacillus typhi after 24 hrs by two-fold serial dilution assay. The assay is classed as functional, Salmonella enterica subsp. enterica serovar Typhi. As to conditions: Salmonella enterica, 24 h; read-out: MIC.
The test system of another assay is Proteus vulgaris. As to the kind of experiment: Antibacterial activity against Bacillus proteus ATCC 13315 after 24 hrs by two-fold serial dilution assay. The assay is classed as functional. The method, boiled down: as §1
The test system of a further assay is Pichia norvegensis. As to the kind of experiment: Antifungal activity against Candida mycoderma after 24 hrs by two-fold serial dilution assay. The assay is classed as functional. The procedure, abridged: as §1
For the next assay, the system named is Cyberlindnera jadinii. Briefly: Antifungal activity against Candida utilis after 24 hrs by two-fold serial dilution assay. The assay is classed as functional. The method, boiled down: as §1
Another assay concerns Saccharomyces cerevisiae. As to the kind of experiment: Antifungal activity against Saccharomyces cerevisiae after 24 hrs by two-fold serial dilution assay. The assay is classed as functional. The method, boiled down: as §1
The next assay has as its system Aspergillus flavus. Briefly: Antifungal activity against Aspergillus flavus after 24 hrs by two-fold serial dilution assay. The assay is classed as functional. The method, boiled down:
as §1

A further assay has as its system Candida albicans. As to the kind of experiment: Antifungal activity against Candida albicans ATCC 76615 after 24 hrs by two-fold serial dilution assay. The assay is classed as functional. The method, boiled down:
as §1

[5] abbreviates: Bacillus subtilis, 24 h, read-out: MIC.
Where [6] appears, read: Micrococcus luteus, NCTC 2665, 24 h, read-out: MIC.
The mark [7] stands for this setting: Staphylococcus aureus, ATCC 25923, 24 h, read-out: MIC.
The mark [8] stands for this setting: Escherichia coli, JM109, 24 h, read-out: MIC.
The mark [9] stands for this setting: Escherichia coli, DH52, 24 h, read-out: MIC.
[10] abbreviates: Shigella dysenteriae, 24 h, read-out: MIC.
[11] abbreviates: Pseudomonas aeruginosa, 24 h, read-out: MIC.
The mark [12] stands for this setting: Proteus vulgaris, ATCC 13315, 24 h, read-out: MIC.
Setting [13] is: Pichia norvegensis, 24 h, read-out: MIC.
Where [14] appears, read: Williopsis jadinii, 24 h, read-out: MIC.
The mark [15] stands for this setting: Saccharomyces cerevisiae, 24 h, read-out: MIC.
The mark [16] stands for this setting: Aspergillus flavus, 24 h, read-out: MIC.
Where [17] appears, read: Candida albicans, ATCC 76615, 24 h, read-out: MIC.

Consider `COc1ccc2c(c1O)CN1CCc3cc4c(cc3C1C2)OCO4` (stereo unspecified), for which the minimum inhibitory concentration (MIC) was found to be 1310 µM (≈ 427 µg/mL) in the assay on Staphylococcus aureus [1]; 1570 µM (≈ 512 µg/mL) in the assay with Bacillus subtilis (setting [5]); 1570 µM (≈ 512 µg/mL) in the assay on Micrococcus luteus (setting [6]); 787 µM (≈ 256 µg/mL) in the assay with Staphylococcus aureus [2] (setting [7]); 656 µM (≈ 213 µg/mL) in the assay on Escherichia coli [3] (setting [8]); 1570 µM (≈ 512 µg/mL) with Escherichia coli [4] (setting [9]). Also, the MIC turned out to be 1570 µM (≈ 512 µg/mL) in the assay with Shigella dysenteriae (setting [10]); 787 µM (≈ 256 µg/mL) in the assay on Pseudomonas aeruginosa (setting [11]); 787 µM (≈ 256 µg/mL) in the assay with Salmonella typhi; 1310 µM (≈ 427 µg/mL) in the assay with Proteus vulgaris (setting [12]); 164 µM (≈ 53.3 µg/mL) in the assay with Pichia norvegensis (setting [13]); 1050 µM (≈ 341 µg/mL) in the assay with Cyberlindnera jadinii (setting [14]). Further, the MIC in the assay with Saccharomyces cerevisiae (setting [15]) worked out at 1570 µM (≈ 512 µg/mL); with Aspergillus flavus (setting [16]), 656 µM (≈ 213 µg/mL); in the assay on Candida albicans (setting [17]) it was 524 µM (≈ 171 µg/mL).
Consider `COc1cc(-c2nc3ccccc3n2Cc2ccccc2F)c2c(c1O)CN1CCc3cc4c(cc3C1C2)OCO4` (stereo unspecified), for which the minimum inhibitory concentration (MIC) with Staphylococcus aureus [1] came to 24.3 µM (≈ 13.4 µg/mL); in the assay with Bacillus subtilis (setting [5]), 48.5 µM (≈ 26.7 µg/mL); in the assay on Micrococcus luteus (setting [6]) it was 29.1 µM (≈ 16 µg/mL); with Staphylococcus aureus [2], 58.2 µM (≈ 32 µg/mL); in the assay with Escherichia coli [3] (setting [8]) it was 29.1 µM (≈ 16 µg/mL); in the assay with Escherichia coli [4] (setting [9]) it was 38.8 µM (≈ 21.3 µg/mL). Besides, the MIC was found to be 48.5 µM (≈ 26.7 µg/mL) with Shigella dysenteriae (setting [10]); 58.2 µM (≈ 32 µg/mL) in the assay on Pseudomonas aeruginosa (setting [11]); 38.8 µM (≈ 21.3 µg/mL) in the assay on Proteus vulgaris (setting [12]); 19.4 µM (≈ 10.7 µg/mL) in the assay on Pichia norvegensis (setting [13]); 9.7 µM (≈ 5.33 µg/mL) in the assay with Cyberlindnera jadinii (setting [14]); 58.2 µM (≈ 32 µg/mL) with Saccharomyces cerevisiae (setting [15]). Besides, the MIC in the assay with Aspergillus flavus and in the assay with Candida albicans (setting [17]) was 24.3 µM (≈ 13.4 µg/mL) throughout.
`COc1cc(-c2nc3ccccc3n2Cc2ccc(F)cc2)c2c(c1O)CN1CCc3cc4c(cc3C1C2)OCO4.Cl` (stereo unspecified): the minimum inhibitory concentration (MIC) in the assay on Bacillus subtilis worked out at 182 µM; with Micrococcus luteus it was 182 µM; against Staphylococcus aureus [2], 109.2 µM; against Escherichia coli [3], 182 µM; against Escherichia coli [4] it was 182 µM; in the assay with Shigella dysenteriae, 145.6 µM. For the same molecule, the MIC is 182 µM against Pseudomonas aeruginosa; 182 µM against Proteus vulgaris; 218.4 µM with Pichia norvegensis; 182 µM against Cyberlindnera jadinii; 36.4 µM in the assay with Saccharomyces cerevisiae; 182 µM against Aspergillus flavus. Also, the MIC against Candida albicans came out at 182 µM.
As to `CCCCCCCCn1c(-c2cc(OC)c(O)c3c2CC2c4cc5c(cc4CCN2C3)OCO5)nc2ccccc21` (stereo unspecified), the minimum inhibitory concentration (MIC) was found to be 231 µM (≈ 128 µg/mL) in the assay on Staphylococcus aureus [1]; 57.8 µM (≈ 32 µg/mL) with Bacillus subtilis (setting [5]); 48.2 µM (≈ 26.7 µg/mL) in the assay with Micrococcus luteus (setting [6]); 14.4 µM (≈ 7.97 µg/mL) in the assay on Staphylococcus aureus [2] (setting [7]); 116 µM (≈ 64 µg/mL) in the assay with Escherichia coli [3] (setting [8]); 24.1 µM (≈ 13.3 µg/mL) in the assay on Escherichia coli [4] (setting [9]). Also, the MIC came to 77.1 µM (≈ 42.7 µg/mL) in the assay on Shigella dysenteriae (setting [10]); 38.5 µM (≈ 21.3 µg/mL) with Pseudomonas aeruginosa (setting [11]); 24.1 µM (≈ 13.3 µg/mL) in the assay on Salmonella typhi; 9.6 µM (≈ 5.32 µg/mL) with Proteus vulgaris (setting [12]); 4.8 µM (≈ 2.66 µg/mL) in the assay on Pichia norvegensis (setting [13]); 24.1 µM (≈ 13.3 µg/mL) with Cyberlindnera jadinii (setting [14]). In addition, the MIC in the assay on Saccharomyces cerevisiae (setting [15]) came out at 96.3 µM (≈ 53.3 µg/mL); in the assay on Aspergillus flavus (setting [16]), 28.9 µM (≈ 16 µg/mL); in the assay with Candida albicans (setting [17]), 28.9 µM (≈ 16 µg/mL).
As to `CCn1c(-c2cc(OC)c(O)c3c2CC2c4cc5c(cc4CCN2C3)OCO5)nc2ccccc21` (stereo unspecified), the minimum inhibitory concentration (MIC) is 14.2 µM (≈ 6.67 µg/mL) in the assay on Staphylococcus aureus [1]; 34.1 µM (≈ 16 µg/mL) in the assay on Bacillus subtilis (setting [5]); 28.4 µM (≈ 13.3 µg/mL) in the assay with Micrococcus luteus (setting [6]); 28.4 µM (≈ 13.3 µg/mL) in the assay on Staphylococcus aureus [2] (setting [7]); 28.4 µM (≈ 13.3 µg/mL) in the assay on Escherichia coli [3] (setting [8]); 136 µM (≈ 64 µg/mL) with Escherichia coli [4] (setting [9]). Moreover, the MIC worked out at 136 µM (≈ 64 µg/mL) with Shigella dysenteriae (setting [10]); 68.2 µM (≈ 32 µg/mL) in the assay with Pseudomonas aeruginosa (setting [11]); 14.2 µM (≈ 6.67 µg/mL) in the assay on Salmonella typhi; 56.8 µM (≈ 26.7 µg/mL) in the assay with Proteus vulgaris (setting [12]); 56.8 µM (≈ 26.7 µg/mL) with Pichia norvegensis (setting [13]); 34.1 µM (≈ 16 µg/mL) in the assay on Cyberlindnera jadinii (setting [14]). For the same molecule, the MIC in the assay on Saccharomyces cerevisiae (setting [15]) came to 22.7 µM (≈ 10.7 µg/mL); in the assay on Aspergillus flavus (setting [16]), 56.8 µM (≈ 26.7 µg/mL); in the assay on Candida albicans (setting [17]), 17 µM (≈ 7.98 µg/mL).
Regarding `CCn1cc(C(=O)O)c(=O)c2cc(F)c(N3CCNCC3)cc21` [NORFLOXACIN], the MIC with Staphylococcus aureus [1] is 25.1 µM (≈ 8.02 µg/mL); in the assay on Bacillus subtilis (setting [5]), 3.1 µM (≈ 0.99 µg/mL); in the assay with Micrococcus luteus (setting [6]) it was 4.2 µM (≈ 1.34 µg/mL); with Staphylococcus aureus [2] (setting [7]), 1.1 µM (≈ 0.351 µg/mL); in the assay with Escherichia coli [3] (setting [8]), 50.1 µM (≈ 16 µg/mL); in the assay with Escherichia coli [4] (setting [9]), 50.1 µM (≈ 16 µg/mL). Moreover, the minimum inhibitory concentration (MIC) with Shigella dysenteriae (setting [10]) amounted to 5.3 µM (≈ 1.69 µg/mL); in the assay with Pseudomonas aeruginosa (setting [11]), 41.8 µM (≈ 13.3 µg/mL); with Salmonella typhi it was 10.4 µM (≈ 3.32 µg/mL); in the assay with Proteus vulgaris (setting [12]), 12.5 µM (≈ 3.99 µg/mL).
Turning to `OC(Cn1cncn1)(Cn1cncn1)c1ccc(F)cc1F` [FLUCONAZOLE], the minimum inhibitory concentration (MIC) was determined as 26.1 µM (≈ 7.99 µg/mL) in the assay with Pichia norvegensis (setting [13]), 10.9 µM (≈ 3.34 µg/mL) with Cyberlindnera jadinii (setting [14]), 52.2 µM (≈ 16 µg/mL) in the assay on Saccharomyces cerevisiae (setting [15]) and 836 µM (≈ 256 µg/mL) in the assay on Aspergillus flavus (setting [16]).
